Reference: ChEMBL document CHEMBL1649253, “New approach for drug susceptibility testing: monitoring the stress response of mycobacteria” (2009)
≈ marks a conversion by molar mass, not a printed value.

Legend:
[1] = system: Mycobacterium tuberculosis; assay: Antibacterial activity against Mycobacterium tuberculosis H37Ra by broth microdilution method; assay type: functional
Outline: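 Broth microdilution in supplemented 7H9 (complete) medium with twofold drug dilutions. Inoculum 10^6 CFU/ml from cultures grown at 37°C to mid- or late-log phase. Incubated 21 days at 37°C, then turbidity inspected by eye against drug-free controls. MIC is the lowest concentration with no visible growth.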

[2] = system: Mycobacterium tuberculosis; assay: Antibacterial activity against Mycobacterium tuberculosis H37Ra by BACTEC MGIT 960 method; assay type: functional
[3] = system: Mycobacterium tuberculosis; assay: Antibacterial activity against Mycobacterium tuberculosis H37Ra by 7H11 agar plate method
[4] = system: Mycobacterium tuberculosis; assay: Antibacterial activity against Mycobacterium tuberculosis H37Ra by 7H9 broth dilution method; assay type: functional
[5] = system: Mycobacterium tuberculosis; assay: Antibacterial activity against Mycobacterium tuberculosis H37Ra by 7H10 agar plate method; assay type: functional
[6] = system: Mycobacterium tuberculosis; assay: Antibacterial activity against Mycobacterium tuberculosis H37Ra by BACTEC method; assay type: functional

| SMILES | MIC [1] [µg/mL] | MIC [2] [µg/mL] | MIC [3] [µg/mL] | MIC [4] [µg/mL] | MIC [5] [µg/mL] | MIC [6] [µg/mL] |
| --- | --- | --- | --- | --- | --- | --- |
| NC(=O)c1cnccn1 [PYRAZINAMIDE] | 50 (≈ 406 µM) | 20 (≈ 162 µM) | 50 (≈ 406 µM) | – | – | – |
| CO[C@H]1/C=C/O[C@@]2(C)Oc3c(C)c(O)c4c(O)c(c(/C=N/N5CCN(C)CC5)c(O)c4c3C2=O)NC(=O)/C(C)=C\C=C\[C@H](C)[C@H](O)[C@@H](C)[C@@H](O)[C@@H](C)[C@H](OC(C)=O)[C@@H]1C [RIFAMPIN] | 0.2 (≈ 0.243 µM) | – | – | 0.125 (≈ 0.152 µM) | 0.2 (≈ 0.243 µM) | 0.25 (≈ 0.304 µM) |
| CC[C@@H](CO)NCCN[C@@H](CC)CO [ETHAMBUTOL] | 5 (≈ 24.5 µM) | – | – | 2 (≈ 9.79 µM) | 5 (≈ 24.5 µM) | – |
| NNC(=O)c1ccncc1 [ISONIAZID] | 0.2 (≈ 1.46 µM) | – | – | 0.25 (≈ 1.82 µM) | 0.2 (≈ 1.46 µM) | 0.03 (≈ 0.219 µM) |
